Screening data from PubChem.
KCNQ1 act – potentiators or activators of KCNQ1 channel, primary screen, cell-based, thallium flux, high-throughput; 310,000 compounds, 0.35% hits; B-score at 10 µM; Potassium voltage-gated channel subfamily KQT member 1 (Homo sapiens), P51787; CHO-K1 KCNQ1, thallium flux FluxOR fluorescence; stronger effect = higher value; AID 2648, 2010;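 active = fluorescence ratio B-score, a plate-corrected score, at least three library SD, with initial intensity B-score within 5 SD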
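assay system = KCNQ1-transfected CHO-K1 cells | medium = assay buffer with matched DMSO | probe or stimulus = depolarizing K+/Tl+ stimulus, K2SO4 and Tl2SO4 each 12.5 mM in 5x stock | dosing = single dose | incubation = dye 90 min, compound 20 min, room temperature | detection = kinetic FluxOR fluorescence, 10 s baseline plus 110 s post-stimulus | evaluation = ratio B score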
KCNK9 block – KCNK9 potassium channel inhibitors, primary screen, HEK293 cells, thallium flux; Potassium channel subfamily K member 9 (Homo sapiens), Q9NPC2; FluxOR thallium flux fluorescence; stronger effect = lower value; B-score at 10 µM; 310,000 compounds, 1.2% hits;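 active = ratio B-score over 3 SD below the library mean, with starting fluorescence within 5 SD of its mean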;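 note: negative B-score means less thallium flux so channel inhibition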
KCNK3 block – human KCNK3 channel inhibitors, primary screen, CHO cells, FluxOR thallium flux, B-score | Potassium channel subfamily K member 3 (Homo sapiens), O14649 | FluxOR fluorescence; stronger effect = lower value | B-score at 10 µM | 340,000 compounds, 0.84% hits;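 active = B-score under library mean minus 4 SD, starting fluorescence ratio at most library mean plus 5 SD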;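 note: more negative B-score means stronger inhibition of thallium flux through KCNK3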
hERG rescue – hERG rescue from dofetilide block, primary screen, cell-based, CHO-hERG, FluxOR thallium flux, dofetilide IC70 | dofetilide IC70 present | activation (rescue from dofetilide block), less the hit threshold, % at 10 µM | 310,000 compounds, 0.51% hits | AID 1511, 2009;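 active = activation above the mean of controls blocked by dofetilide plus 5 SD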;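 note: thallium influx through hERG after potassium depolarization seen as dye fluorescence rise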
Cl transport mod – KCC2 cotransporter modulators, thallium flux, primary screen, cell-based, HEK293 KCC2, FluoZin-2 fluorescence, MLSMR | Solute carrier family 12 member 5 (Homo sapiens), Q9H2X9 | 190,000 compounds, 2.2% hits | KCC2 cells, thallium flux FluoZin-2 fluorescence | B-score of Tl+ flux slope (higher = more flux/activation; lower = inhibition) at 10 µM;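 active = thallium flux slope and its plate-corrected score both differing from the plate sample mean at a set confidence after two filtering rounds, in either direction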;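 note: slope of fluorescence scaled to starting intensity during 10 to 20 s after thallium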
Target sequence (Q9H2X9 whole entry, looked up): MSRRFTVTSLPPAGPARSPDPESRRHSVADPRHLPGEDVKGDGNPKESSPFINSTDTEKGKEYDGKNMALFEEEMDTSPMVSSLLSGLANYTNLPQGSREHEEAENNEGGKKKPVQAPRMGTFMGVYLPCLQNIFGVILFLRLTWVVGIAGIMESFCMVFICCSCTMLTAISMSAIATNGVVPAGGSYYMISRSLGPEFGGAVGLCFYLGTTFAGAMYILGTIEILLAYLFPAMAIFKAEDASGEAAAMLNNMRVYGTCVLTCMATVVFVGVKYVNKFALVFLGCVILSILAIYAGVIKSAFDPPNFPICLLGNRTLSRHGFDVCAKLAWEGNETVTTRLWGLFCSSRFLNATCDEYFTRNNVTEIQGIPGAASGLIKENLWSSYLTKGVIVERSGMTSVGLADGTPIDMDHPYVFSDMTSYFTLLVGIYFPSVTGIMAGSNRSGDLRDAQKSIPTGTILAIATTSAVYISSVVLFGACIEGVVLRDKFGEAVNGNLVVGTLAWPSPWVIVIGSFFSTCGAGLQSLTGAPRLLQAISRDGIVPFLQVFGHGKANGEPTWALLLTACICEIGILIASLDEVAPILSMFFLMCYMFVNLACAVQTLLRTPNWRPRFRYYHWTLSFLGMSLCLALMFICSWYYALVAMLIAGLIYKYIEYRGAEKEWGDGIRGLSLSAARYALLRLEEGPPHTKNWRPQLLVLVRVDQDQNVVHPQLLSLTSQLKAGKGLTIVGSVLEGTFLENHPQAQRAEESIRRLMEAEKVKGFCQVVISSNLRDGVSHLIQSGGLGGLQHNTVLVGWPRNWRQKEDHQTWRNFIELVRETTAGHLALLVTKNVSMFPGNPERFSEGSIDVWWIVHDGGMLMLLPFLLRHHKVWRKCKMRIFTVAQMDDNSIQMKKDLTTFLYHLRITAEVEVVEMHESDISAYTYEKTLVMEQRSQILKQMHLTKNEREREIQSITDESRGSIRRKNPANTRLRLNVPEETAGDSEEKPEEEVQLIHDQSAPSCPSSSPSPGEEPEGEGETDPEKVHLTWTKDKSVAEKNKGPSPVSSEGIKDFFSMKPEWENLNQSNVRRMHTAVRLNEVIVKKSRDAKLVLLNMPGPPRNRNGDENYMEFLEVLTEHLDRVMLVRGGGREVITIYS
KCNQ1 block – inhibitors of human KCNQ1 channel, primary screen, cell-based, thallium flux, high-throughput; B-score at 10 µM; 310,000 compounds, 1.3% hits; CHO-K1 KCNQ1, FluxOR thallium flux fluorescence; stronger effect = higher value; Potassium voltage-gated channel subfamily KQT member 1 (Homo sapiens), P51787;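 active = compounds whose thallium flux B-score, printed positive for inhibition, exceeds three library SD while starting fluorescence stays within three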;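 note: channel opened by potassium depolarization with thallium stimulus after 20 min compound exposure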
KCC2 secondary – KCC2 modulators in sodium-free buffer, confirmation, cell-based, HEK293 KCC2, thallium flux, secondary assay; FluoZin2 fluorescence; stronger effect = higher value; AID 1713, 2009; shares compounds with Cl transport mod; normalised thallium flux (F/F0 slope) at 10 µM; 3,700 compounds, 15% hits;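 active = thallium flux slope above the same plate's solvent-only control mean plus 3 SD; inconclusive = the two replicate wells disagree; inactive = no significant difference from solvent-only control wells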
KCC2 bumet counter – thallium flux persisting under bumetanide in KCC2 cells, confirmation, counter-screen for KCC2 modulator project, cell-based, HEK293 KCC2, FluoZin2, secondary assay 3 | shares compounds with Cl transport mod | HEK293-KCC2 + bumetanide/ouabain; stronger effect = higher value | normalized thallium flux at 10 µM | 3,700 compounds, 49% hits;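 active = thallium entry rate above the same plate's blocked-transporter control wells by more than 3 SD; inconclusive = the two repeat wells disagree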;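 note: raw slope of fluorescence over initial fluorescence between 10 and 20 s after thallium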
KCC2 secondary2 – KCC2 modulators without ouabain present, confirmation, cell-based, HEK293 KCC2, thallium flux, FluoZin2, secondary assay 2; shares compounds with Cl transport mod; thallium flux FluoZin2 fluorescence; actives lie on both sides; F/F0 rise rate, 10–20 s post-thallium; normalized thallium flux at 10 µM; 3,700 compounds, 23% hits;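 active = thallium flux slope more than 3 SD above or below the plate's solvent-only control mean, mostly below; inconclusive = the two repeat wells disagreed; inactive = no significant shift from solvent-only controls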
HEK counter1 – thallium flux modulation in parental HEK cells, confirmation, counter-screen for KCC2 modulator project, cell-based, counterscreen 1 | shares compounds with Cl transport mod | HEK293 parental cells, thallium flux FluoZin2, ouabain; baseline-ratio fluorescence slope, 10–20 s after thallium | thallium flux rate (normalised fluorescence) at 10 µM | 3,700 compounds, 46% hits;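 active = thallium flux rate significantly above the same plate's solvent-only control wells, beyond their mean plus 3 SD; inconclusive = the two replicate wells gave conflicting results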
KCC2 retest ouab – KCC2 inhibitors and activators, ouabain retest, confirmation, HEK-KCC2 cells; 3,700 compounds, 48% hits; raw Tl+ flux slope (below DMSO = inhibition, above = activation) at 10 µM; shares compounds with Cl transport mod; HEK293-KCC2, thallium flux FluoZin2 fluorescence; bidirectional: low = inhibitor, high = activator; AID 1717, 2009;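 active = thallium flux slope beyond 3 SD from same-plate DMSO control mean in most replicates, usually higher, sometimes lower; inconclusive = repeat tests gave conflicting results; inactive = no significant difference from controls in most replicates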;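 note: slope of initial-normalized fluorescence between seconds 10 and 20 after thallium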
HEK293 Tl flux2 – native HEK Tl+ uptake effects, second counter-screen – HEK cells, counterscreen 2, counter-screen for KCC2 modulator project, confirmation | 3,700 compounds, 33% hits | shares compounds with Cl transport mod | thallium flux slope at 10 µM | HEK293 parental, thallium flux FluoZin-2 fluorescence slope;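 active = thallium flux slope above the same plate's solvent-control mean plus 3 SD in both duplicate wells; inconclusive = duplicate wells that disagreed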;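 note: run without ouabain in cells lacking the KCC2 cotransporter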
Large screens that a line does not name were inactive (follow-up assays come after a bar, where shown). A selection: hits, their analogues and other compounds. The true share with any hit is near 4.1%.

Cc1cc(=O)[nH]c(SCc2cc(=O)n3nc(C)sc3n2)n1	none
O=C(CCC(=O)OCC(F)(F)C(F)F)Nc1ccc(Cl)cc1	Cl transport mod 8.28 | KCC2 secondary inactive | KCC2 bumet counter inactive | KCC2 secondary2 inconclusive | HEK counter1 inactive | KCC2 retest ouab inactive | HEK293 Tl flux2 inactive
CCOC(=O)CSc1nc2ccccc2c(=O)n1CC	none
Cc1cc(Cl)ccc1OCC(O)CNCCc1ccc(S(N)(=O)=O)cc1 (configuration not stated)	none (no result: Cl transport mod)
COC(=O)c1sccc1NC(=O)c1ccc(C)cc1	none (no result: Cl transport mod)
COc1ccc2oc(C(=O)N3CCN(c4ncccn4)CC3)c(C)c2c1	none (no result: Cl transport mod)
CN(C(=O)c1cccc(NC(=O)Cc2ccc(NC(=O)C3CCN(C(=O)C4CC4)CC3)cc2)c1)C1CCCCC1	none (no result: KCNQ1 act, KCNK9 block, hERG rescue, Cl transport mod, KCNQ1 block)
Cc1nc(SCC(=O)Nc2cc(C(N)=O)cc(C(N)=O)c2)c2c(C)c(C)sc2n1	Cl transport mod 37.9 | KCC2 secondary inconclusive | KCC2 bumet counter 0.0423 | KCC2 secondary2 inactive | HEK counter1 0.0522 | KCC2 retest ouab 0.0451 | HEK293 Tl flux2 0.022
CCC1CCCCN1S(=O)(=O)c1ccc(C(=O)Nc2nnc(-c3ccccc3Cl)o2)cc1 (configuration not stated)	Cl transport mod 18.6 | KCC2 secondary 0.0148 | KCC2 bumet counter 0.0708 | KCC2 secondary2 inactive | HEK counter1 0.0344 | KCC2 retest ouab 0.0417 | HEK293 Tl flux2 inconclusive
COc1cc(OC)c2c(-c3cccc(-c4ccc(F)c(Cl)c4)c3)cc(=O)oc2c1	none (no result: KCNQ1 act, KCNK9 block, hERG rescue, Cl transport mod, KCNQ1 block)
Cc1oc(-c2ccccc2)nc1CS(=O)CC(=O)N1CCc2ccccc2C1 (configuration not stated)	none (no result: Cl transport mod) | KCC2 secondary inactive | KCC2 bumet counter inconclusive | KCC2 secondary2 0.024 | HEK counter1 inactive | KCC2 retest ouab inconclusive | HEK293 Tl flux2 inactive
COc1ccc(CN2C3CCCC2CC(NC(=O)Nc2ccccc2C)C3)cc1 (configuration not stated)	Cl transport mod 2.5 | KCC2 secondary inactive | KCC2 bumet counter inactive | KCC2 secondary2 inactive | HEK counter1 inconclusive | KCC2 retest ouab inactive | HEK293 Tl flux2 inactive
COc1ccc(-c2c[n+]3c4n2CCCCC4=C(c2ccccc2)C3)cc1	KCNQ1 block 7
CCN(CC)c1ccc2c(C)c(-c3ccc(N)cc3)c(=O)oc2c1	Cl transport mod -5.05 | KCC2 secondary inactive | KCC2 bumet counter 0.0105 | KCC2 secondary2 inconclusive | HEK counter1 inactive | KCC2 retest ouab 0.0158 | HEK293 Tl flux2 inactive
COCCn1c(=S)[nH]c2ccc(N(C)C)cc2c1=O	Cl transport mod 3.2 | KCC2 secondary inactive | KCC2 bumet counter 0.0083 | KCC2 secondary2 inactive | HEK counter1 0.0095 | KCC2 retest ouab inactive | HEK293 Tl flux2 0.012
Cc1cc(C(F)(F)F)n(-c2nc(C(=O)N/N=C/c3ccc(F)cc3)cs2)n1	none
CCOC(=O)c1c(NC(=O)CSc2nc3ccc(OC)cc3[nH]2)sc2c1CC(C)(C)NC2(C)C	none (no result: Cl transport mod)
CC(=O)c1cccc(NC(=O)Nc2ccc(C(=O)N3CCOCC3)cc2)c1	Cl transport mod -3.1 | KCC2 secondary inactive | KCC2 bumet counter inactive | KCC2 secondary2 inactive | HEK counter1 inactive | KCC2 retest ouab inactive | HEK293 Tl flux2 inactive
COc1ccc(/C=C2\SC(=N)N(c3nccs3)C2=O)cc1OC	Cl transport mod 4.6 | KCC2 secondary inactive | KCC2 bumet counter 0.032 | KCC2 secondary2 inactive | HEK counter1 0.022 | KCC2 retest ouab 0.029 | HEK293 Tl flux2 0.019
Cc1nn(-c2ccccc2)c(N)c1N=Nc1ccc(Cl)cc1	none
COc1cccc(NC(=O)COc2ccc(Br)c(C)c2)c1	none (no result: Cl transport mod)
CC1(c2ccc3ccccc3c2)NC(=O)N(CC(=O)NCC(C)(C)N2CCOCC2)C1=O (configuration not stated)	none (no result: Cl transport mod)
COc1cccc(/C=C2\SC(=O)N(CC(=O)NCCCn3ccnc3)C2=O)c1	none (no result: Cl transport mod)
CCOC(=O)c1c(-c2ccc(C)o2)csc1N	none (no result: Cl transport mod)
O=C(NCc1ccccn1)C1CCCN(S(=O)(=O)c2cc(Cl)ccc2Cl)C1 (configuration not stated)	none (no result: KCNQ1 act, KCNK9 block, hERG rescue, Cl transport mod, KCNQ1 block)
Nc1cc(=O)[nH]c(SCC(=O)Nc2cc(S(=O)(=O)N3CCCCC3)ccc2Cl)n1	none (no result: KCNQ1 act, KCNK9 block, hERG rescue, Cl transport mod, KCNQ1 block)
